Assay results published in paper PMC6396318 (Journal of the American Chemical Society, 2019).
Like-named read-outs stand apart in the source and are kept apart here. Marks after values point to notes of the source that are not given here.

Legend:
[1] = Indiscriminate thiol reactivity assay with cysteine; format: physicochemical; settings: for Cysteine adduct formation: incubated with cysteine for 23 h, LC–MS; for Cysteine adduct pH 5.5 / Cysteine adduct pH 7.5 / Cysteine adduct pH 8.0: 23 h incubation with 10 mM cysteine at 37 °C, LC–MS UV trace
How it was run: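 Test compound was incubated with 10 mM cysteine in buffer at pH 5.5, 7.5 or 8.0 for 23 h at 37 °C. Cysteine adduct formation was quantified from the LC–MS UV trace.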

[2] = Indiscriminate thiol reactivity assay with GSH; format: physicochemical; settings: 23 h incubation with 5 mM GSH at 37 °C, LC–MS UV trace
How it was run: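 Test compound was incubated with 5 mM GSH in buffer at 37 °C for 23 h. Adduct formation was quantified from the LC–MS UV trace.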

hCatK [3] = target: T1, hCatK (Homo sapiens, UniProt P43235); assay: Kinetic evaluation of covalent inhibitors; format: biochemical
T1 sequence (P43235 115-329): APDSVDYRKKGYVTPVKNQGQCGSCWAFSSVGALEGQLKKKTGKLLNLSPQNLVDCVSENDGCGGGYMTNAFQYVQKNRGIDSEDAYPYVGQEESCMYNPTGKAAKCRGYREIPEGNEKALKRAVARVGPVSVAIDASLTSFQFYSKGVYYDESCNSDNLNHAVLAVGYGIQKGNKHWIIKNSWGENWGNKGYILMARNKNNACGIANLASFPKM
How it was run: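 Recombinant hCatK (100 pM) was used with 4 μM Z-FR-AMC at 26 °C. The reaction was started by adding enzyme to substrate plus test compound. Progress curves of substrate hydrolysis were fitted to derive kinetic constants. Values are mean ± SD of one representative experiment measured in triplicate.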

hCatK [4] = target: T1, hCatK; assay: In vitro inhibition assay, fluorogenic substrate; format: biochemical
How it was run: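 Fluorogenic substrate was then added and proteolytic activity read. Values are mean ± SD of one representative experiment measured in triplicate. Selectivity was taken from IC50 values across these proteases.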

hCatK [5] = target: T1, hCatK; assay: Reversibility of inhibition; format: biochemical; settings: 300-fold dilution into Z-FR-AMC
How it was run: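 Jump dilution: recombinant hCatK was preincubated with test compound at high concentration to fully occupy the active site. The mixture was then diluted 300-fold into Z-FR-AMC solution. Progress curves of hCatK activity were recorded to detect recovery of substrate hydrolysis. E-64 served as control.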

human osteoclasts (OCs) [6] = assay: Bone resorption by osteoclasts cultured on cortical bone slices; format: cell-based
How it was run: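 Human CD14+ monocytes were seeded on bone slices, with M-CSF added on day 0 and RANKL on day 3 to drive osteoclast maturation. Medium containing test compound or DMSO was refreshed on days 7, 10, 13 and 16. On day 21 the cells were washed off and lysed. Resorption pits (trenches vs pits) were stained with Coomassie Brilliant Blue, and total resorption area was quantified.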

CatK [7] = target: T2, CatK (Homo sapiens, UniProt P43235); assay: Cathepsin K activity in osteoclast lysates; format: cell-based; settings: lysates treated with BMV109; increase with ODN ascribed to displacement by probe
T2 sequence (P43235 115-329): T1 sequence (P43235 115-329)

human osteoclasts (OCs) [8] = assay: TRAcP staining and counting of mature OCs on plastic; format: cell-based; settings: highest concentrations
[9] = cited from earlier work
rodentCatK = settings: mice and rats; cited from earlier work
[10] = cited from earlier work; remark: listed apart in the source
CatK [11] = settings: 100 nM; cited from earlier work
[12] = 100 pM hCatK, 4 μM Z-FR-AMC, 26 °C, reversible covalent

| SMILES | Cysteine adduct formation [1] | Cysteine adduct pH 5.5 [1] | Cysteine adduct pH 7.5 [1] | Cysteine adduct pH 8.0 [1] | GSH adduct pH 7.5 [2] | also measured |
| --- | --- | --- | --- | --- | --- | --- |
| CC#CC(=O)N1CCC[C@H]1c1nc(-c2ccc(C(=O)Nc3ccccn3)cc2)c2c(N)nccn12 [Acalabrutinib] | observed | 19% | 98% | 97% | 95% |  |
| CN(C)C/C=C/C(=O)Nc1cc2c(Nc3ccc(F)c(Cl)c3)ncnc2cc1O[C@H]1CCOC1 [Afatinib] | adduct formation that increases upon increasing the pH of the buffer | 92% | 98% | 95% | 94% |  |
| CC(C)C[C@H](NC(=O)[C@H]1O[C@@H]1C(=O)O)C(=O)NCCCCN=C(N)N [Compound E-64, E-64] | adduct formation that increases upon increasing the pH of the buffer | <1% | 68% | 79% | 64% | Ki (hCatK [3]; 100 pM hCatK, 4 μM Z-FR-AMC, 26 °C, irreversible covalent, mean ± SD): 11 ± 1.6 nM |
| C=CC(=O)N1CCC[C@@H](n2nc(-c3ccc(Oc4ccccc4)cc3)c3c(N)ncnc32)C1 [Ibrutinib] | adduct formation that increases upon increasing the pH of the buffer | 9% | 99% | 96% | 91% |  |
| CC(C)(F)C[C@H](N[C@@H](c1ccc(-c2ccc(S(C)(=O)=O)cc2)cc1)C(F)(F)F)C(=O)NC1(C#N)CC1 [ODN, odanacatib] | adduct formation that increases upon increasing the pH of the buffer | <1% | 17% | 48% | 0%^b | IC50 (hCatK [4]): < 1 nM; Selectivity for CatK over related human cathepsins (hCatK [4]; from IC50 values of Table 2): selective for hCatK; Ki (hCatK [3]): 3.8 ± 2.7 nM; k5 (rate of covalent bond formation) (hCatK [3]; [12]): 0.12 ± 0.026 min⁻¹; k6 (rate of covalent bond dissociation) (hCatK [3]; [12]): 0.033 ± 0.0077 min⁻¹; Reversibility of hCatK inhibition (hCatK [5]): (fast) reversible inhibitor; Bone resorption morphology at 3 nM (human osteoclasts (OCs) [6]; 3 nM, 21 days culture, Coomassie staining): deep trenches; Bone resorption morphology at 15 nM (human osteoclasts (OCs) [6]; 15 nM, 21 days culture, Coomassie staining): shallow pits; Effective dose / concentrations inhibiting bone resorption (human osteoclasts (OCs) [6]; 21 days culture on bone slices): around 15 nM; Mature CatK activity in OC lysates (BMV109 labeling) (CatK [7]): strong increase of mature CatK activity; Number of OCs cultured on plastic (human osteoclasts (OCs) [8]): increase in the number of OCs; half-life [9]: 66 to 93 h; Reduction of apparent potency on rodentCatK compared to humanCatK (rodentCatK): up to 182 fold; Side effects in phase III clinical trials [10]: increased stroke risks and cardiovascular events; CatK expression upon ODN treatment (CatK [11]): significant increase in CatK expression; Number of OCs upon ODN treatment (CatK [11]): without an increase in the number of OCs |
